Laboratory results as given in ChEMBL document CHEMBL3352033, “Jatrophanes from Euphorbia squamosa as potent inhibitors of Candida albicans multidrug transporters” (J Nat Prod, 2014).
pIC50: −log10 of the molar value. Active and inactive are the calls of the source. The calls are words filed in the database; no cut-off is given here.

system: Candida albicans; assay: Inhibition of Candida albicans CaCdr1p-mediated drug efflux overexpressed in Saccharomyces cerevisiae assessed as nile red accumulation after 30 mins by flow cytometry
In short: (§1)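 Host is S. cerevisiae AD1-8u− deleted for its own multidrug transporters, carrying the C. albicans transporter ORF integrated at the PDR5 locus (AD-CDR1 or AD-MDR1). Cells are grown in YEPD at 30 °C from OD600 0.1 to 0.25, then resuspended as a 5% suspension in YEPD diluted 1:2 with water. NR is 7 μM final with inhibitor at 70 μM, 30 min at 30 °C. Read-out is flow cytometry of 10 000 cells. Three independent experiments.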

Q: `CC(=O)O[C@@H]1[C@@H](OC(C)=O)C(C)(C)/C=C/[C@H](C)C(=O)[C@@]2(OC(C)=O)C[C@@H](C)[C@H](OC(=O)c3ccccc3)/C2=C/[C@](C)(O)[C@@H]1OC(C)=O` was tested. Which inhibition did it give?
A: 88%

Q: How did the inhibition turn out when `CC(=O)O[C@@H]1[C@@H](O)[C@@H](OC(C)=O)/C(C)=C/[C@H]2[C@@H](OC(=O)c3ccccc3)[C@H](C)C[C@]2(OC(C)=O)[C@H](OC(C)=O)[C@@H](C)/C=C/C1(C)C` was run?
A: Active

system: Candida albicans; assay: Inhibition of Candida albicans CaMdr1p-mediated drug efflux overexpressed in Saccharomyces cerevisiae assessed as nile red accumulation after 30 mins by flow cytometry; in short: as §1

Q: For `CC(=O)O[C@@H]1[C@@H](OC(C)=O)C(C)(C)/C=C/[C@H](C)C(=O)[C@@]2(OC(C)=O)C[C@@H](C)[C@H](OC(=O)c3ccccc3)/C2=C/[C@](C)(O)[C@@H]1OC(C)=O`, which inhibition is on record?
A: Active

system: Saccharomyces cerevisiae; assay: Toxicity against Saccharomyces cerevisiae AD1-8u(-); type: organism-based
In short: (§2)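 Yeast cells (10^4) seeded with inhibitor 0.15−80 μM or none, grown 48 h at 30 °C in YEPD; optical density measured. Growth without inhibitor set as 100%, and the concentration giving 50% growth taken as IC50. Means ± SD of three independent experiments, duplicate samples.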

Q: How did the pIC50 turn out when `CC(=O)O[C@@H]1[C@@H](OC(C)=O)C(C)(C)/C=C/[C@H](C)C(=O)[C@@]2(OC(C)=O)C[C@@H](C)[C@H](OC(=O)c3ccccc3)/C2=C/[C@](C)(O)[C@@H]1OC(C)=O` was run?
A: 5.64

Q: How did the pIC50 turn out when `CC(=O)O[C@@H]1[C@@H](O)[C@@H](OC(C)=O)/C(C)=C/[C@H]2[C@@H](OC(=O)c3ccccc3)[C@H](C)C[C@]2(OC(C)=O)[C@H](OC(C)=O)[C@@H](C)/C=C/C1(C)C` was run?
A: 5.64

system: Saccharomyces cerevisiae; assay: Toxicity against Saccharomyces cerevisiae AD1-8u(-) overexpressing CaCdr1p; type: organism-based; in short: as §2

Q: How did the pIC50 turn out when `CC(=O)O[C@@H]1[C@@H](OC(C)=O)C(C)(C)/C=C/[C@H](C)C(=O)[C@@]2(OC(C)=O)C[C@@H](C)[C@H](OC(=O)c3ccccc3)/C2=C/[C@](C)(O)[C@@H]1OC(C)=O` was run?
A: 4.57

Q: How did the pIC50 turn out when `CC(=O)O[C@@H]1[C@@H](O)[C@@H](OC(C)=O)/C(C)=C/[C@H]2[C@@H](OC(=O)c3ccccc3)[C@H](C)C[C@]2(OC(C)=O)[C@H](OC(C)=O)[C@@H](C)/C=C/C1(C)C` was run?
A: 5.43

system: Saccharomyces cerevisiae; assay: Toxicity against Saccharomyces cerevisiae AD1-8u(-) overexpressing CaMdr1p; type: organism-based; in short: as §2

Q: How did the pIC50 turn out when `CC(=O)O[C@@H]1[C@@H](OC(C)=O)C(C)(C)/C=C/[C@H](C)C(=O)[C@@]2(OC(C)=O)C[C@@H](C)[C@H](OC(=O)c3ccccc3)/C2=C/[C@](C)(O)[C@@H]1OC(C)=O` was run?
A: 4.55

Q: How did the pIC50 turn out when `CC(=O)O[C@@H]1[C@@H](O)[C@@H](OC(C)=O)/C(C)=C/[C@H]2[C@@H](OC(=O)c3ccccc3)[C@H](C)C[C@]2(OC(C)=O)[C@H](OC(C)=O)[C@@H](C)/C=C/C1(C)C` was run?
A: 5.46

system: Saccharomyces cerevisiae; assay: Resistance index, ratio of IC50 for Saccharomyces cerevisiae AD1-8u(-) overexpressing CaCdr1p to IC50 for Saccharomyces cerevisiae AD1-8u(-); type: functional
In short: (§3)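 RI computed as the IC50 for the AD-CDR1 or AD-MDR1 strain divided by that for control strain AD1-8u−. Each IC50 comes from optical density after 48 h growth at 30 °C of 10^4 cells with inhibitor at 0.15−80 μM, 50% growth versus untreated. Means ± SD of three independent experiments.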

Q: Which “Ratio IC50” value does the source give for `CC(=O)O[C@@H]1[C@@H](OC(C)=O)C(C)(C)/C=C/[C@H](C)C(=O)[C@@]2(OC(C)=O)C[C@@H](C)[C@H](OC(=O)c3ccccc3)/C2=C/[C@](C)(O)[C@@H]1OC(C)=O` here?
A: 11.6

Q: Which “Ratio IC50” value does the source give for `CC(=O)O[C@@H]1[C@@H](O)[C@@H](OC(C)=O)/C(C)=C/[C@H]2[C@@H](OC(=O)c3ccccc3)[C@H](C)C[C@]2(OC(C)=O)[C@H](OC(C)=O)[C@@H](C)/C=C/C1(C)C` here?
A: 1.6

system: Saccharomyces cerevisiae; assay: Resistance index, ratio of IC50 for Saccharomyces cerevisiae AD1-8u(-) overexpressing CaMdr1p to IC50 for Saccharomyces cerevisiae AD1-8u(-); type: functional; in short: as §3

Q: With `CC(=O)O[C@@H]1[C@@H](OC(C)=O)C(C)(C)/C=C/[C@H](C)C(=O)[C@@]2(OC(C)=O)C[C@@H](C)[C@H](OC(=O)c3ccccc3)/C2=C/[C@](C)(O)[C@@H]1OC(C)=O` as the compound, how does the “Ratio IC50” value read?
A: 12.3

Q: Which “Ratio IC50” value does the source give for `CC(=O)O[C@@H]1[C@@H](O)[C@@H](OC(C)=O)/C(C)=C/[C@H]2[C@@H](OC(=O)c3ccccc3)[C@H](C)C[C@]2(OC(C)=O)[C@H](OC(C)=O)[C@@H](C)/C=C/C1(C)C` here?
A: 1.5

system: Saccharomyces cerevisiae; assay: Growth inhibition of Saccharomyces cerevisiae AD1-8u(-) assessed as FIC of fluconazole by checkerboard method; type: functional
In short: (§4)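 Checkerboard per CLSI: yeast cells (10^4) in 96-well format with fluconazole 0.15−800 μM crossed with inhibitor 0.15−80 μM, grown 48 h at 30 °C in YEPD; growth read by optical density. FIC for FLC = IC50 of FLC in combination/IC50 alone; FIC for inhibitor likewise; FICI from both. Means ± SD of three independent experiments.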

Q: How did the FIC50 turn out when `CC(=O)O[C@@H]1[C@@H](OC(C)=O)C(C)(C)/C=C/[C@H](C)C(=O)[C@@]2(OC(C)=O)C[C@@H](C)[C@H](OC(=O)c3ccccc3)/C2=C/[C@](C)(O)[C@@H]1OC(C)=O` was run?
A: 1.2

Q: How did the FIC50 turn out when `CC(=O)O[C@@H]1[C@@H](O)[C@@H](OC(C)=O)/C(C)=C/[C@H]2[C@@H](OC(=O)c3ccccc3)[C@H](C)C[C@]2(OC(C)=O)[C@H](OC(C)=O)[C@@H](C)/C=C/C1(C)C` was run?
A: 1.2

system: Saccharomyces cerevisiae; assay: Growth inhibition of Saccharomyces cerevisiae AD1-8u(-) overexpressing CaCdr1p assessed as FIC of fluconazole by checkerboard method; type: functional; in short: as §4

Q: How did the FIC50 turn out when `CC(=O)O[C@@H]1[C@@H](OC(C)=O)C(C)(C)/C=C/[C@H](C)C(=O)[C@@]2(OC(C)=O)C[C@@H](C)[C@H](OC(=O)c3ccccc3)/C2=C/[C@](C)(O)[C@@H]1OC(C)=O` was run?
A: 0.02

Q: How did the FIC50 turn out when `CC(=O)O[C@@H]1[C@@H](O)[C@@H](OC(C)=O)/C(C)=C/[C@H]2[C@@H](OC(=O)c3ccccc3)[C@H](C)C[C@]2(OC(C)=O)[C@H](OC(C)=O)[C@@H](C)/C=C/C1(C)C` was run?
A: 0.08

system: Saccharomyces cerevisiae; assay: Growth inhibition of Saccharomyces cerevisiae AD1-8u(-) overexpressing CaMdr1p assessed as FIC of fluconazole by checkerboard method; type: functional; in short: as §4

Q: With `CC(=O)O[C@@H]1[C@@H](OC(C)=O)C(C)(C)/C=C/[C@H](C)C(=O)[C@@]2(OC(C)=O)C[C@@H](C)[C@H](OC(=O)c3ccccc3)/C2=C/[C@](C)(O)[C@@H]1OC(C)=O` as the compound, how does the FIC50 read?
A: 0.5

Q: How did the FIC50 turn out when `CC(=O)O[C@@H]1[C@@H](O)[C@@H](OC(C)=O)/C(C)=C/[C@H]2[C@@H](OC(=O)c3ccccc3)[C@H](C)C[C@]2(OC(C)=O)[C@H](OC(C)=O)[C@@H](C)/C=C/C1(C)C` was run?
A: 1

system: Saccharomyces cerevisiae; assay: Growth inhibition of Saccharomyces cerevisiae AD1-8u(-) assessed as FIC of compound by checkerboard method; type: functional; in short: as §4

Q: Which FIC50 does the source give for `CC(=O)O[C@@H]1[C@@H](OC(C)=O)C(C)(C)/C=C/[C@H](C)C(=O)[C@@]2(OC(C)=O)C[C@@H](C)[C@H](OC(=O)c3ccccc3)/C2=C/[C@](C)(O)[C@@H]1OC(C)=O` here?
A: 0.07

Q: With `CC(=O)O[C@@H]1[C@@H](O)[C@@H](OC(C)=O)/C(C)=C/[C@H]2[C@@H](OC(=O)c3ccccc3)[C@H](C)C[C@]2(OC(C)=O)[C@H](OC(C)=O)[C@@H](C)/C=C/C1(C)C` as the compound, how does the FIC50 read?
A: 0.07

system: Saccharomyces cerevisiae; assay: Growth inhibition of Saccharomyces cerevisiae AD1-8u(-) overexpressing CaCdr1p assessed as FIC of compound by checkerboard method; type: functional; in short: as §4

Q: For `CC(=O)O[C@@H]1[C@@H](OC(C)=O)C(C)(C)/C=C/[C@H](C)C(=O)[C@@]2(OC(C)=O)C[C@@H](C)[C@H](OC(=O)c3ccccc3)/C2=C/[C@](C)(O)[C@@H]1OC(C)=O`, which FIC50 is on record?
A: 0.01

Q: How did the FIC50 turn out when `CC(=O)O[C@@H]1[C@@H](O)[C@@H](OC(C)=O)/C(C)=C/[C@H]2[C@@H](OC(=O)c3ccccc3)[C@H](C)C[C@]2(OC(C)=O)[C@H](OC(C)=O)[C@@H](C)/C=C/C1(C)C` was run?
A: 0.34

system: Saccharomyces cerevisiae; assay: Growth inhibition of Saccharomyces cerevisiae AD1-8u(-) overexpressing CaMdr1p assessed as FIC of compound by checkerboard method; type: functional; in short: as §4

Q: How did the FIC50 turn out when `CC(=O)O[C@@H]1[C@@H](OC(C)=O)C(C)(C)/C=C/[C@H](C)C(=O)[C@@]2(OC(C)=O)C[C@@H](C)[C@H](OC(=O)c3ccccc3)/C2=C/[C@](C)(O)[C@@H]1OC(C)=O` was run?
A: 0.02

Q: How did the FIC50 turn out when `CC(=O)O[C@@H]1[C@@H](O)[C@@H](OC(C)=O)/C(C)=C/[C@H]2[C@@H](OC(=O)c3ccccc3)[C@H](C)C[C@]2(OC(C)=O)[C@H](OC(C)=O)[C@@H](C)/C=C/C1(C)C` was run?
A: 0.36

system: Saccharomyces cerevisiae; assay: Growth inhibition of Saccharomyces cerevisiae AD1-8u(-) assessed as FIC index by checkerboard method; type: functional; in short: as §4

Q: For `CC(=O)O[C@@H]1[C@@H](OC(C)=O)C(C)(C)/C=C/[C@H](C)C(=O)[C@@]2(OC(C)=O)C[C@@H](C)[C@H](OC(=O)c3ccccc3)/C2=C/[C@](C)(O)[C@@H]1OC(C)=O`, which “fractional inhibitory concentration index (FICI)” value is on record?
A: 1.27

Q: Which “fractional inhibitory concentration index (FICI)” value does the source give for `CC(=O)O[C@@H]1[C@@H](O)[C@@H](OC(C)=O)/C(C)=C/[C@H]2[C@@H](OC(=O)c3ccccc3)[C@H](C)C[C@]2(OC(C)=O)[C@H](OC(C)=O)[C@@H](C)/C=C/C1(C)C` here?
A: 1.27

system: Saccharomyces cerevisiae; assay: Growth inhibition of Saccharomyces cerevisiae AD1-8u(-) overexpressing CaCdr1p assessed as FIC index by checkerboard method; type: functional; in short: as §4

Q: `CC(=O)O[C@@H]1[C@@H](OC(C)=O)C(C)(C)/C=C/[C@H](C)C(=O)[C@@]2(OC(C)=O)C[C@@H](C)[C@H](OC(=O)c3ccccc3)/C2=C/[C@](C)(O)[C@@H]1OC(C)=O` was tested. Which “fractional inhibitory concentration index (FICI)” value did it give?
A: 0.03

Q: How did the “fractional inhibitory concentration index (FICI)” value turn out when `CC(=O)O[C@@H]1[C@@H](O)[C@@H](OC(C)=O)/C(C)=C/[C@H]2[C@@H](OC(=O)c3ccccc3)[C@H](C)C[C@]2(OC(C)=O)[C@H](OC(C)=O)[C@@H](C)/C=C/C1(C)C` was run?
A: 0.42

system: Saccharomyces cerevisiae; assay: Growth inhibition of Saccharomyces cerevisiae AD1-8u(-) overexpressing CaMdr1p assessed as FIC index by checkerboard method; type: functional; in short: as §4

Q: How did the “fractional inhibitory concentration index (FICI)” value turn out when `CC(=O)O[C@@H]1[C@@H](OC(C)=O)C(C)(C)/C=C/[C@H](C)C(=O)[C@@]2(OC(C)=O)C[C@@H](C)[C@H](OC(=O)c3ccccc3)/C2=C/[C@](C)(O)[C@@H]1OC(C)=O` was run?
A: 0.52

Q: With `CC(=O)O[C@@H]1[C@@H](O)[C@@H](OC(C)=O)/C(C)=C/[C@H]2[C@@H](OC(=O)c3ccccc3)[C@H](C)C[C@]2(OC(C)=O)[C@H](OC(C)=O)[C@@H](C)/C=C/C1(C)C` as the compound, how does the “fractional inhibitory concentration index (FICI)” value read?
A: 1.36
